Reference: the M2OR odorant receptor database
Where a chain is given by its changes, count along the chain named.

Tests used:
Settings in all cases: stereoisomer not certain
[1] = molecular target: T1, OR4S2 (Homo sapiens) (UniProt Q8NH73)
T1 sequence (whole entry): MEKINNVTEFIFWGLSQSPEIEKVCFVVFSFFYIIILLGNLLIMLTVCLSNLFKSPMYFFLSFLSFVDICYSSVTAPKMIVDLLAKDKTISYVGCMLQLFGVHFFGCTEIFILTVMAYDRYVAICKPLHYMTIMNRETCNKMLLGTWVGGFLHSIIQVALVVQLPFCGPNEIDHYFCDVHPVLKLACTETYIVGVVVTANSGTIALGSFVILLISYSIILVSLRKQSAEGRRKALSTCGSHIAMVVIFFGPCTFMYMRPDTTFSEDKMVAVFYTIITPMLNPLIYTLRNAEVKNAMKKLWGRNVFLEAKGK
In short: (§1)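 Assay methods differ from source to source, frequently being transient luciferase assays in mammalian cell lines. For each receptor–molecule pair, the label responsive (active) applies when the original authors judged the measured signal statistically different from baseline, and non-responsive (inactive) applies otherwise.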

[2] = molecular target: T2, OR4X1 (Homo sapiens) (UniProt Q8NH49)
T2 sequence (whole entry): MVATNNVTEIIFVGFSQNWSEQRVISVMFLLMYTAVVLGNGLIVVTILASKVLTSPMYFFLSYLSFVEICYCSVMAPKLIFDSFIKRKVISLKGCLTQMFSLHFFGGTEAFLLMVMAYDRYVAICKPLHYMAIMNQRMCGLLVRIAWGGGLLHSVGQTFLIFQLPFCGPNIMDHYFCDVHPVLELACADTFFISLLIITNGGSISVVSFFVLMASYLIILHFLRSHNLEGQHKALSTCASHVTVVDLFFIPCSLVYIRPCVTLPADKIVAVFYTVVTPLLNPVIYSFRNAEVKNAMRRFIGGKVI
In short: as §1

[3] = molecular target: T3, OR4X2 (Homo sapiens) (UniProt Q8NGF9)
T3 sequence (whole entry): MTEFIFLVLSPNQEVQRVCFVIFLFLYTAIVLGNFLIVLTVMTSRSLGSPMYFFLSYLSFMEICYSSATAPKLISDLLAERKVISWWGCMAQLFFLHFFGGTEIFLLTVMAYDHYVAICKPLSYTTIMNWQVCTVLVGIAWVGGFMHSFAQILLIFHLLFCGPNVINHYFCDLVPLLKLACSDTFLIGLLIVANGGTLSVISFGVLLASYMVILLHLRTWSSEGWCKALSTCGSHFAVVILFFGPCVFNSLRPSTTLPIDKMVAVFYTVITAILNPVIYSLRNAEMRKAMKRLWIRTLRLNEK
In short: as §1

[4] = molecular target: T4, OR51A2 (Homo sapiens) (UniProt Q8NGJ7)
T4 sequence (whole entry): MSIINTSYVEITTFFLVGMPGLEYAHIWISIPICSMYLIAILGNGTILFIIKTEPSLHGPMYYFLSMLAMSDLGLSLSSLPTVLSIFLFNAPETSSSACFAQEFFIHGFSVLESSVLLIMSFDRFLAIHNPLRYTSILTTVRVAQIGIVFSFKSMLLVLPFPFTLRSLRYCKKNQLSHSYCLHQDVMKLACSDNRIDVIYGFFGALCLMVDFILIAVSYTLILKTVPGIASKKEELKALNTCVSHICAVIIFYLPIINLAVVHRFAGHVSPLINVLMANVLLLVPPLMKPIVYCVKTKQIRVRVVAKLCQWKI
In short: as §1

[5] = molecular target: T5, OR51A4 (Homo sapiens) (UniProt Q8NGJ6)
T5 sequence (whole entry): T4 sequence (whole entry) with G59E, T94I, S97N, S167N, P227L, E235Q, G267R, M288T, K289N, W311R
In short: as §1

[6] = molecular target: T6, OR51A7 (Homo sapiens) (UniProt Q8NH64)
T6 sequence (whole entry): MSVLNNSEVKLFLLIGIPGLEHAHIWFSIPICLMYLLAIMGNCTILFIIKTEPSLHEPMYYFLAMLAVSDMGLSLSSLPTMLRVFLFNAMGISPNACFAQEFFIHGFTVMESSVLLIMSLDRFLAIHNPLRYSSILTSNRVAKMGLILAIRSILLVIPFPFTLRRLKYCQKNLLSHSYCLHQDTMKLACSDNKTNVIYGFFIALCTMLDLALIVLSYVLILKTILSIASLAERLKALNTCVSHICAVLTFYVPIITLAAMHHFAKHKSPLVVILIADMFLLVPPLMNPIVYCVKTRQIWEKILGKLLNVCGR
In short: as §1

[7] = molecular target: T7, OR51B2 (Homo sapiens) (UniProt Q9Y5P1)
T7 sequence (whole entry): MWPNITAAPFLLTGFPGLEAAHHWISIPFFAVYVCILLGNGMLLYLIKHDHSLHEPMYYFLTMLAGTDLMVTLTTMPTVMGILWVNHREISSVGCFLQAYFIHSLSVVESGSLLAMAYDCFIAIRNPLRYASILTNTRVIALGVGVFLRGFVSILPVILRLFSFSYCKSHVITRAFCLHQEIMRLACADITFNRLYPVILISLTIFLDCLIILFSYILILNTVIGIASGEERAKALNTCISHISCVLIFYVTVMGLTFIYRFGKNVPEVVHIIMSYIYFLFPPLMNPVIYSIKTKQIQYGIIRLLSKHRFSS
In short: as §1

[8] = molecular target: T8, OR51B4 (Homo sapiens) (UniProt Q9Y5P0)
T8 sequence (whole entry): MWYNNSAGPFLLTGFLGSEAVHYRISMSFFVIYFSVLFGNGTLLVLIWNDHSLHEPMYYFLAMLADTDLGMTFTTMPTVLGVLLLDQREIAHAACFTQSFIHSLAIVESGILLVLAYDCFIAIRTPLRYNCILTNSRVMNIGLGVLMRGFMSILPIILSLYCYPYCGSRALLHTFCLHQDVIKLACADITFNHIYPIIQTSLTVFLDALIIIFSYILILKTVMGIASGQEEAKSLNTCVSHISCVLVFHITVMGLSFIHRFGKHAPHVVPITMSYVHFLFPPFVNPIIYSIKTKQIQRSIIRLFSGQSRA
In short: as §1

[9] = molecular target: T9, OR51B5 (Homo sapiens) (UniProt Q9H339)
T9 sequence (whole entry): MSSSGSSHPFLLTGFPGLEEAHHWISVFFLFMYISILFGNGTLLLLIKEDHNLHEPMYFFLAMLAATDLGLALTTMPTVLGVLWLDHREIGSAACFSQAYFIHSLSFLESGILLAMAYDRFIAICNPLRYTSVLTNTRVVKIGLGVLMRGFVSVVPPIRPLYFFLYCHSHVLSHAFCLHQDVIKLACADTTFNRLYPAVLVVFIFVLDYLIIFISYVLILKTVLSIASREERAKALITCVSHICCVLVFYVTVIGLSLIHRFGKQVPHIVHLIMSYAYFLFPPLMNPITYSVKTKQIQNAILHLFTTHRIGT
In short: as §1

[10] = molecular target: T10, OR51B6 (Homo sapiens) (UniProt Q9H340)
T10 sequence (whole entry): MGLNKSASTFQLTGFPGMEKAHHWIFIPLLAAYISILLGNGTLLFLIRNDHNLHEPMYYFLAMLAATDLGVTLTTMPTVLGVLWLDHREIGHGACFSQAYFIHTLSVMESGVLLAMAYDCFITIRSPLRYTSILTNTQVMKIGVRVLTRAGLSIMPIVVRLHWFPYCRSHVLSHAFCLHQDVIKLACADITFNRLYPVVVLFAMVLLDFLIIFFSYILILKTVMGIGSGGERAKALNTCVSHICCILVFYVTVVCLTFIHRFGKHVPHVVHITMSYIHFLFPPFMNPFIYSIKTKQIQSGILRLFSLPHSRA
In short: as §1

[11] = molecular target: T11, OR51D1 (Homo sapiens) (UniProt Q8NGF3)
T11 sequence (whole entry): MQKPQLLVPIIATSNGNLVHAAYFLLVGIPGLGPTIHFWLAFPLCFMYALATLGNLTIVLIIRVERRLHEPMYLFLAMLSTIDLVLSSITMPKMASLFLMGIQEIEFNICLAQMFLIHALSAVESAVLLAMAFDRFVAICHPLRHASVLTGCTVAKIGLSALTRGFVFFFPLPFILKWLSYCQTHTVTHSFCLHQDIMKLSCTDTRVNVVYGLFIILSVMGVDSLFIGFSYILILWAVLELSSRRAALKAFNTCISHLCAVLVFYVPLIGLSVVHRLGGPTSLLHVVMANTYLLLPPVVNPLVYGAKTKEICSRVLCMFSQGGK
In short: as §1

[12] = molecular target: T12, OR51E1 (Homo sapiens) (UniProt Q8TCB6)
T12 sequence (whole entry): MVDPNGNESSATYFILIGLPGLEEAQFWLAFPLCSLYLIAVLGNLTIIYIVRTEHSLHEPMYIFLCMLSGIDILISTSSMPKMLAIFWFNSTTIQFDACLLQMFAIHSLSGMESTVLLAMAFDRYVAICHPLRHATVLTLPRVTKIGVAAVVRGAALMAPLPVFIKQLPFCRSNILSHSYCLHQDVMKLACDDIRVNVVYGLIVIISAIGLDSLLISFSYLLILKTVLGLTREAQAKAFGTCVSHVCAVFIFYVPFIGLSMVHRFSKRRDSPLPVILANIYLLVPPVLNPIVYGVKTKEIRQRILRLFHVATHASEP
In short: as §1

[13] = molecular target: T13, OR51E2 (Homo sapiens) (UniProt Q9H255)
T13 sequence (whole entry): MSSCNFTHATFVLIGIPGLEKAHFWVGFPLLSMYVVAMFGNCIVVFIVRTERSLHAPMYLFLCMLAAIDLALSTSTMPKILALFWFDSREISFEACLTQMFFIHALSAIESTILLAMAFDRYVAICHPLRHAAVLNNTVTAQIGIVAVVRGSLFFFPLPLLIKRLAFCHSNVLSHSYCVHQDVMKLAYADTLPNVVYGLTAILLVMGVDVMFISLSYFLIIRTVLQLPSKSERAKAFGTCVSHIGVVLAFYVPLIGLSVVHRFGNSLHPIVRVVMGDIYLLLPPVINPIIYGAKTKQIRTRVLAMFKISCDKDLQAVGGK
In short: as §1

[14] = molecular target: T14, OR51F1 (Homo sapiens) (UniProt A6NGY5)
T14 sequence (whole entry): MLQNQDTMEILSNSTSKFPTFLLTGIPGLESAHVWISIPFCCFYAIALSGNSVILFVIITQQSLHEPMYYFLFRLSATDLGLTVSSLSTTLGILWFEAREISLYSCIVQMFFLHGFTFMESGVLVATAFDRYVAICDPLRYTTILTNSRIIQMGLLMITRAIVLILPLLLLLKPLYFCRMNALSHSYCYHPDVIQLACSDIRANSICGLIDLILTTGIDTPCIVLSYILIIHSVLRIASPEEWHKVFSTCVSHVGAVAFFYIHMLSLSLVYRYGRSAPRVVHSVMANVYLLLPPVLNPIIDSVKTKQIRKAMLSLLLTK
In short: as §1

[15] = molecular target: T15, OR51F2 (Homo sapiens) (UniProt Q8NH61)
T15 sequence (whole entry): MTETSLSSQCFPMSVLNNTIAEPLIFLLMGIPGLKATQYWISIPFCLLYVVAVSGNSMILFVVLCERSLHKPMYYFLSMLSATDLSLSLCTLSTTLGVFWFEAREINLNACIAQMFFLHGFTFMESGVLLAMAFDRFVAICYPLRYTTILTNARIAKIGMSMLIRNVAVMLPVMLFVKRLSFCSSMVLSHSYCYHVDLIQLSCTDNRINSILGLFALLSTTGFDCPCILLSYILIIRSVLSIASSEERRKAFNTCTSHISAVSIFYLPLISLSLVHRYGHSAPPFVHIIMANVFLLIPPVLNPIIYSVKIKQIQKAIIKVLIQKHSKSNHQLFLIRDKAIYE
In short: as §1

[16] = molecular target: T16, OR51G1 (Homo sapiens) (UniProt Q8NGK1)
T16 sequence (whole entry): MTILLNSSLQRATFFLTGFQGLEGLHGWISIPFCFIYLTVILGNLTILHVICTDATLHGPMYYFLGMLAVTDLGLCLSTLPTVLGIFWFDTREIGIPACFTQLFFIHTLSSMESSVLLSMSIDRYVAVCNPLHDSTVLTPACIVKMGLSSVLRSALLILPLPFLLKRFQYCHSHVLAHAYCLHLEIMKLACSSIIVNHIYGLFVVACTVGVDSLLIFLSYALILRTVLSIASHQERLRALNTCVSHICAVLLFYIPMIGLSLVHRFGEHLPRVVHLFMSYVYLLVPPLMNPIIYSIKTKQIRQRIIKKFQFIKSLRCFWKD
In short: as §1

[17] = molecular target: T17, OR51G2 (Homo sapiens) (UniProt Q8NGK0)
T17 sequence (whole entry): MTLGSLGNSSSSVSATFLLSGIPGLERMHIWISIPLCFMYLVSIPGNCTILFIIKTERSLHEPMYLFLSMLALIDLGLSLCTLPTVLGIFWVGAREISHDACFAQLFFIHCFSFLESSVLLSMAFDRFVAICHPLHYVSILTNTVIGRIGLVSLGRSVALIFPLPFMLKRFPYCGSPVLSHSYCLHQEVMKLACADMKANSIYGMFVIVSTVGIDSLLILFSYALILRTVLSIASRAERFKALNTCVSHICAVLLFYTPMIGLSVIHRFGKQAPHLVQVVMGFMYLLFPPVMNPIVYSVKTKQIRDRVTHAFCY
In short: as §1

[18] = molecular target: T18, OR51I1 (Homo sapiens) (UniProt Q9H343)
T18 sequence (whole entry): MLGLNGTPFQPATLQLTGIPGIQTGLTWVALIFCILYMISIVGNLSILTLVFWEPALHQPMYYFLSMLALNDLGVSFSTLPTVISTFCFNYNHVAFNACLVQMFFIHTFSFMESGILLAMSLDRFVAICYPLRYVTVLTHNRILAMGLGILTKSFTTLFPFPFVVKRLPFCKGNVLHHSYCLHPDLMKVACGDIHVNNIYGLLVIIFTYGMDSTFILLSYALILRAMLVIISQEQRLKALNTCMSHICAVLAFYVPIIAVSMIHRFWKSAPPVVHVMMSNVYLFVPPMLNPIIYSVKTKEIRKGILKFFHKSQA
In short: as §1

Measured: odorant receptor agonist call

CCCCCCC=CCCC=O
inactive: all assays above
